ChEMBL document CHEMBL4831540, “Discovery of Aficamten (CK-274), a Next-Generation Cardiac Myosin Inhibitor for the Treatment of Hypertrophic Cardiomyopathy” (J Med Chem, 2021)
≈ marks a conversion by molar mass, not a printed value.

Tests used:
Bos taurus = species: Bos taurus; assay: (§1) Inhibition of full-length myosin ATPase activity in bovine cardiac myofibrils; type: subcellular; settings: Heart, Myofibril
How it was run: (§2)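 Bovine cardiac myofibril ATPase assay run at a calcium level giving 75% of maximal activity.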

[1] = as §1; type: subcellular, Bos taurus, Heart; how it was run: as §2
[2] = Plasma protein binding in rat plasma assessed as unbound concentration at 5 uM incubated for 6 hrs by HPLC analysis; type: ADME, cell-free
[3] = Metabolic stability in rat liver microsomes assessed as intrinsic clearance measured upto 90mins by HPLC/MS/MS analysis; type: ADME, Microsome; settings: read-out: CLH
[4] = Metabolic stability in human liver microsomes assessed as intrinsic clearance measured upto 90mins by HPLC/MS/MS analysis; type: ADME, Microsome; settings: read-out: CLH
[5] = Clearance in Sprague-Dawley rat at 1 mg/kg; settings: in vivo
[6] = Half life in Sprague-Dawley rat at 1 mg/kg; type: ADME, organism-based; settings: in vivo
How it was run: (§3)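 Rat PK with iv and po administration at 1 mg/kg. Clearance and half-life came from the iv arm, and bioavailability from the iv/po comparison.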

[7] = Bioavailability in Sprague-Dawley rat at 1 mg/kg, po or 1 mg/kg, iv; type: ADME, organism-based; settings: in vivo; how it was run: as §3
[8] = Clearance in Sprague-Dawley rat at 1 mg/kg; type: ADME, organism-based; settings: in vivo; how it was run: as §3
[9] = Plasma protein binding in rat assessed as unbound fraction; type: ADME, cell-free
[10] = Plasma protein binding in human assessed as unbound fraction; type: ADME, cell-free
[11] = Solubility of the compound at pH 6.8 by shake flask method; type: physicochemical; settings: buffer
How it was run: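 Shake-flask solubility at pH 6.8; solid form not characterized.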

[12] = Bioavailability in Sprague-Dawley rat at 2 to 6 mg/kg, po and 1 mg/kg, iv; settings: in vivo

SMILES | IC15 (Bos taurus) | IC50 [1] | fraction unbound at 6 h, 5 µM [2] | CLint scaled [3] | CLint scaled [4] | clearance [5] | half-life [6] | bioavailability [7] | clearance [8] | fraction unbound [9] | fraction unbound [10] | solubility thermodynamic [11] | bioavailability [12]
Cc1cc(C(=O)NC2CCc3cc(-c4noc(C)n4)ccc32)ccn1 (racemic) |  | 7.1 µM | 0.097 | < 21 mL/min/kg | < 11 mL/min/kg |  |  |  |  |  |  |  | 
Cn1cc(C(=O)N[C@@H]2CCc3cc(-c4noc(CCO)n4)ccc32)cn1 |  | > 39 µM |  |  |  |  |  |  |  |  |  |  | 
Cc1nc(-c2ccc3c(c2)CCC3NC(=O)c2cnc(C)n2C)no1 (racemic) |  | 7.6 µM | 0.089 | < 21 mL/min/kg | < 11 mL/min/kg |  |  |  |  |  |  |  | 
Cc1cc(C(=O)N[C@@H]2CCc3cc(-c4noc(C(C)C)n4)ccc32)ccn1 |  | 2.7 µM | 0.053 | 23 mL/min/kg | < 11 mL/min/kg | 14 mL/min/kg | 276 min | 79% | 14 mL/min/kg |  |  |  | 
CC(C)c1nc(-c2ccc3c(c2)CC[C@H]3NC(=O)c2nnn(C)n2)no1 |  | 1.9 µM | 0.17 | < 21 mL/min/kg | < 11 mL/min/kg | 16 mL/min/kg | 276 min | 52% | 16 mL/min/kg | 0.089 |  |  | 
Cc1nc(-c2ccc3c(c2)CCC3NC(=O)c2nnn(C)n2)no1 (racemic) |  | 5.1 µM | 0.19 | < 21 mL/min/kg | < 11 mL/min/kg |  |  |  |  |  |  |  | 
Cc1cc(C(=O)NC2CCc3cc(-c4noc(C)n4)ccc32)on1 (racemic) |  | 8.1 µM | 0.072 | 48 mL/min/kg | < 11 mL/min/kg |  |  |  |  |  |  |  | 
Cc1nc(-c2ccc3c(c2)CCC3NC(=O)c2oncc2C)no1 (racemic) |  | 2.5 µM | 0.064 | 46 mL/min/kg | < 11 mL/min/kg |  |  |  |  |  |  |  | 

More lines, now with the values ahead:

IC15 (Bos taurus) | IC50 [1] | fraction unbound at 6 h, 5 µM [2] | CLint scaled [3] | CLint scaled [4] | clearance [5] | half-life [6] | bioavailability [7] | clearance [8] | fraction unbound [9] | fraction unbound [10] | solubility thermodynamic [11] | bioavailability [12] | SMILES
> 39 µM | > 39 µM |  |  |  |  |  |  |  |  |  |  |  | CCc1nc(-c2ccc3c(c2)CCN3C(=O)NCc2ccccc2)no1
3.4 µM | > 39 µM |  |  |  |  |  |  |  |  |  |  |  | CCc1nc(-c2ccc3c(c2)CCN3CCc2ccccc2)no1
> 39 µM | > 39 µM |  |  |  |  |  |  |  |  |  |  |  | CCc1nc(-c2ccc3c(c2)CCN3C(=O)Nc2ccccc2)no1
> 39 µM | > 39 µM |  |  |  |  |  |  |  |  |  |  |  | CCc1nc(-c2ccc3c(c2)CCN3C(=O)CCc2ccccc2)no1
 | 6.8 µM | 0.082 | < 21 mL/min/kg | < 11 mL/min/kg |  |  |  |  | 0.082 | 0.12 | 63 µM (≈ 22.3 µg/mL) |  | COCc1nc(-c2ccc3c(c2)CC[C@H]3NC(=O)c2cnn(C)c2)no1
 | 0.9 µM | 0.29 | < 21 mL/min/kg | < 11 mL/min/kg | 20 mL/min/kg | 378 min |  | 20 mL/min/kg | 0.11 |  |  | 53% | CCc1nc(-c2ccc3c(c2)CC[C@H]3NC(=O)c2nnn(C)n2)no1
> 39 µM | > 39 µM |  |  |  |  |  |  |  |  |  |  |  | CCc1nc(-c2ccc3c(c2)CCN3C(=O)c2ccccc2)no1
 | 1.2 µM | 0.084 | 23 mL/min/kg | < 11 mL/min/kg | 13 mL/min/kg | 210 min | 32% | 13 mL/min/kg | 0.021 |  |  |  | CCc1nc(-c2ccc3c(c2)CC[C@H]3NC(=O)c2ccnc(C)c2)no1
 | 1.7 µM | 0.18 | < 21 mL/min/kg | < 11 mL/min/kg | 21 mL/min/kg | 246 min | 13% | 21 mL/min/kg | 0.046 |  |  |  | CCc1nc(-c2ccc3c(c2)CC[C@H]3NC(=O)c2cnc(C)o2)no1
 | 1.2 µM | 0.31 |  | < 11 mL/min/kg | 44 mL/min/kg | 396 min | 16% | 44 mL/min/kg |  |  |  |  | CCc1nc(-c2ccc3c(c2)CC[C@H]3NC(=O)c2ccnnc2)no1
